Experimental data from article PMC3758425 (Biochemistry, 2013).
“Also recorded” adds a separate entry of the source.

Assays:
[1] = molecular target: holo-CaM (Ca-bound human calmodulin) (Homo sapiens, UniProt P0DP23); experiment: NMR titration; details: compared with literature membrane binding, [55], [56]
Outline: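 Human CaM was expressed in E. coli and purified, ¹⁵N-labelled, holo form, held constant at 100 μM. It was titrated with N-acetylated α-syn, as the 1–19 peptide or the full-length protein, in 50 mM MES, 100 mM NaCl, 3 mM CaCl₂, pH 6.4, 5% D₂O. Amide shifts were read by ¹⁵N HSQC at 800 MHz, 310 K. Ten amides were scaled to one reference residue and fitted globally to a two-state 1:1 model.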

[2] = molecular target: CaM; details: non-acetylated α-syn, cited from earlier work
[3] = test system: apo-CaM; details: non-acetylated α-syn; ref [28], [29]; cited from earlier work
[4] = ref [36]; cited from earlier work
[5] = non-acetylated form; ref [28]; cited from earlier work

For “α-syn: Full-length non-acetylated α-syn expressed in E. coli”, the “binding constant to holo-CaM relative to membranes containing anionic lipids” value [1] is listed as “comparable”, the “binding affinity (two earlier studies)” value ([2]; ref [28], [29]) is listed as “submicromolar range” and the Kd ([2]; read-out: dissociation constant (later study), ref [30]) is listed as roughly 10 µM. For the same substance, the “interaction with apo-CaM in earlier studies” value [3] was “There is disagreement whether apo-CaM can interact with α-syn; also recorded: one report seeing interaction only in the presence of calcium-bound (holo-) CaM whereas the other observed little difference between the two forms”, the “affinity for negatively charged membranes, effect of N-terminal acetylation” value [4] was “N-terminal acetylation increases its affinity for negatively charged membranes” and the “competition of CaM with membrane for α-syn binding” value [5] was “CaM can compete with the membrane for α-syn binding”.
